High-throughput results as filed in PubChem BioAssay.
A selection: hits, their analogues and other compounds. The true share with any hit is near 4.1%.
Efflux pump mplx: blocks antifungal efflux pumps in multiplex yeast assay | S. cerevisiae Candida pump triplex, Nile Red efflux | inhibition, % at 10 µM | 330,000 compounds, 0.44% hits | AID 485275;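 active = plate passing quality check with inhibition over a set limit, or well fluorescence over plate mean plus 4 SD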;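 note: Nile Red retained in pooled yeast measured as flow cytometry median fluorescence; 0% = buffer negative control and 100% = Enniatin B positive control; higher means more Nile Red kept so more efflux inhibition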
SMARCA2 act: SMARCA2 function activation, primary screen | activation, % at 9.1 µM | AID 652017 | MG213 cells, MMTV-luciferase reporter, dexamethasone, overnight | 370,000 compounds, 1% hits; in the data active = activation above about 7.8%;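 note: 0% = vehicle wells and 100% = reference activator wells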
H9c2 TAG inh: inhibitors of triacylglycerol accumulation; inhibition, % at 12.5 µM; 230,000 compounds, 0.66% hits; H9c2 cells, Nile Red lipid (TAG) fluorescence; cells loaded with 200 µM oleic acid;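 active = pattern-corrected inhibition of lipid staining of at least 50% with the nuclear-stain viability signal not falling by more than 50%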;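 note: 0% = DMSO wells and 100% = triacsin C control wells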
TbMetRS inhib: Trypanosoma brucei MetRS inhibition; purified T. brucei MetRS, ATP depletion, Kinase-Glo luminescence; inhibition, % at 11.9 µM; 360,000 compounds, 0.4% hits; AID 624268;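 active = inhibition above a per-plate cutoff of the control wells' mean inhibition plus 3 SD, cut at about 5.5% in these data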;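 note: 0% = DMSO wells median and 100% = median of wells with control inhibitor compound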
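Material: parasite MetRS enzyme / Replication: singlicate, one well per compound / Signal: luminescence of leftover ATP / Schedule: 2 h aminoacylation at 25 °C after 15 min preincubation / Medium: HEPES-MgCl2-KCl buffer plus DTT, spermine, BSA, pyrophosphatase / Doses: 11.9 µM single point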
AHR activator: human AHR activation; P35869; AHR-responsive luciferase reporter cells, luminescence; activation, % at 5 µM; 320,000 compounds, 2.5% hits; AID 2796; in the data active = activation above about 47%;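 note: 0% = vehicle wells and 100% = reference agonist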
Target sequence (P35869 whole entry, looked up): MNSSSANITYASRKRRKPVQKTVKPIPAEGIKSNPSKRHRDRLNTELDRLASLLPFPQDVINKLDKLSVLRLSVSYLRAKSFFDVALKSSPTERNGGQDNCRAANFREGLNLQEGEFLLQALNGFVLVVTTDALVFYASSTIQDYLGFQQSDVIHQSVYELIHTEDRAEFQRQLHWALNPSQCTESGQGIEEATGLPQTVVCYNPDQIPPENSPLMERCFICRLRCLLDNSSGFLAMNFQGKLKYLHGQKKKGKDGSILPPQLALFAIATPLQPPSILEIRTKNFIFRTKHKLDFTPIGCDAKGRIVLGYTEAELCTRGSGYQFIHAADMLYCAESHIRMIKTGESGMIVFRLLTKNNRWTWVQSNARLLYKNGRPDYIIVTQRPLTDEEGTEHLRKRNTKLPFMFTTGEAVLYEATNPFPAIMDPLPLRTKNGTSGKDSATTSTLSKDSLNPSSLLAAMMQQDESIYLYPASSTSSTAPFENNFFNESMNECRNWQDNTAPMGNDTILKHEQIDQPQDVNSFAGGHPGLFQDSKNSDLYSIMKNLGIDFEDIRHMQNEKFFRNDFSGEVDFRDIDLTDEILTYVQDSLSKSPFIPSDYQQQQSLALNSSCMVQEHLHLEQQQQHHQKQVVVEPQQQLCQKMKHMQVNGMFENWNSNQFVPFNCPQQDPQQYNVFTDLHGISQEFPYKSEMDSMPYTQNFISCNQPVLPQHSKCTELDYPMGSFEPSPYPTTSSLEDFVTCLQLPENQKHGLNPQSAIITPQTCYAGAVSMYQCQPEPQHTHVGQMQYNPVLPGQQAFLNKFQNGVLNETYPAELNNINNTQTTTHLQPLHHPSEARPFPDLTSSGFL
SMARCA2 act conf: confirmation of SMARCA2 (BRM) function activators; shares compounds with SMARCA2 act; MG213 cells, MMTV-luciferase with dexamethasone, luminescence, overnight; MG213 cells expressing E1A, Rb sequestered; DMSO wells 0%, reference activator 100%; activation, % at 9.1 µM; 3,500 compounds, 30% hits; AID 652260;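 active = activation above its plate's cutoff, the mean activation of tested wells plus 3 SD, cut at about 7.9% in these data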
GAL4-VP16 Luc: counter-screen for SMARCA2 activators: GAL4-VP16 luciferase reporter activation | shares compounds with SMARCA2 act | 3,500 compounds, 41% hits | HEK293 GAL4-VP16 pG5luc reporter, luciferase luminescence; scaled: DMSO wells 0%, SAHA wells 100% | activation, % at 9.1 µM;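 active = activation above the solvent-only control well mean plus 3 SD, averaged across control plates, cut at about 5.2% in these data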
Numbers without * were called inactive; nt = no result given; ! = not confirmed by another sample.

SMILES	Efflux pump mplx	SMARCA2 act	H9c2 TAG inh	TbMetRS inhib	AHR activator	SMARCA2 act conf	GAL4-VP16 Luc
COc1ccc(C(=O)Nc2nc(N)n(-c3ccccc3)n2)cc1OC	0	-3	-5	0	3	nt	nt
CCOC(=O)C1=C(C(=O)OCC)C2N(Cc3ccc(C#N)cc3)c3ccccc3[C@@]23C[C@@H](C(=O)OC)N(S(=O)(=O)c2ccc(C)cc2)C3=N1 (stereo partly drawn)	nt	-7	nt	nt	nt	nt	nt
O=C(O)c1cccc(NC2=Nc3cccc4cccc2c34)c1	0	9.9*	0	-1	4	10*	9.4*
CCSC1=N/C(=C\c2ccc3c(c2)OCO3)C(=O)S1	0	1	-2	-1	1	nt	nt
CCCOc1ccc(C(=O)NNC(=S)NC(=O)c2ccccc2)cc1	0	-1	nt	-1	6	nt	nt
COC(=O)c1ccc(N=NN2CCCCC2)cc1	0	12*	9	0	10	4	11*
Nc1c(C(=O)N2CCOCC2)cnn1Cc1ccccc1	nt	-2	nt	nt	nt	nt	nt
COc1cc(C)nc(NC(=O)NC(=O)c2ccc(C(F)(F)F)cc2)n1	0	8.1*	nt	0	1	0	0
O=C(C1CCN(S(=O)(=O)c2ccc3[nH]c(=O)oc3c2)CC1)N1CCCN(Cc2ccccc2)CC1	nt	-2	nt	nt	nt	nt	nt
Cc1ccccc1CCN(C(=O)CN1C(=O)c2ccccc2S1(=O)=O)C(C(=O)NCC1CCCO1)c1ccncc1 (stereo not drawn)	0	9.0*	nt	0	-1	-1	1
Nn1c(SCC(=O)Nc2nccs2)nnc1-c1cc(-c2ccccc2)n[nH]1	nt	9.6*	nt	nt	nt	5	2
CCCCCCCCCc1conc1C(=O)/C=C/c1oc2c(c1C)CCC(C)C2 (stereo not drawn)	nt	9.0*	nt	0	nt	-7	0
C=C(C)CSc1nnc(-c2ccc(OC)cc2)n1N	0	9.5*	nt	0	4	0	2
Cc1ccnc(NC(=O)CCCOc2cc(=O)n(C)c3ccccc23)c1	0	22*!	78	0	22	9.1*	0
C=CCN1C(=O)[C@H](CC(=O)N2CCN(C(=O)C3CC3)CC2)[C@@]2(C(=O)OCC)CCCC=C12	nt	-2	nt	nt	nt	nt	nt
Cc1ccc(-n2c(SCC(=O)Nc3ccc(S(=O)(=O)Nc4cc(C)nc(C)n4)cc3)nnc2-c2ccncc2)cc1	nt	-2	nt	nt	nt	nt	nt
COc1cc(/C=C/c2ccc3cccc(O)c3n2)cc(Cl)c1OC	0	12*	nt	0	0	-6	34*
O=C(NCCc1cccc(F)c1)c1cc2ccccn2n1	nt	4	nt	nt	nt	nt	nt
CCc1nc2ccc(C(=O)N(C)Cc3ccccc3)cn2c1N(C)Cc1ccc(OC)cc1	nt	9.9*	-10	0	nt	4	1
Cc1cc(=O)[nH]c(/N=C(\N)Nc2ccc3c(c2)OCCO3)n1	0	5	-1	0	8	nt	nt
CC(C)N1CCC(N2CCN(Cc3ccc(-c4ccc(Cl)cc4)o3)CC2CCO)CC1 (stereo not drawn)	0	9.9*	8	0	3	7	1
CCNc1nc2[nH]c(=O)c3c(c2s1)OC(N)=C(C#N)C3c1ccc(C)cc1 (stereo not drawn)	0	2	-9	-1	12	nt	nt
O=C(/C=C/c1ccc2c(c1)OCCO2)c1ccccc1	0	17*	-2	-1	1	10*	9.1*
COC(=O)c1ccc2nc(NC(=O)C3CC3)sc2c1	0	12*	nt	0	-4	8.7*	5.3*
Nc1ccc2c(c1Cl)C(=O)c1ccc(N)c(Cl)c1C2=O	nt	10*	nt	-1	nt	23*	5.2*
SMILES	Efflux pump mplx	SMARCA2 act	H9c2 TAG inh	TbMetRS inhib	AHR activator	SMARCA2 act conf	GAL4-VP16 Luc
CCN1Cc2nnn(CC3CCCCC3)c2-c2ccccc2S1(=O)=O	nt	-1	nt	nt	nt	nt	nt
Cc1ccc(C(=O)CCC(=O)OCC(=O)NNC(=O)c2ccc([N+](=O)[O-])cc2)cc1	0	9.3*	13	0	0	0	1
CC(C)c1cc(C(=O)Nc2ccc3c(c2)OCO3)no1	0	8.0*	0	0	40	3	9.1*
NC(=S)N/N=C/c1cn(-c2ccccc2)nc1-c1cccnc1	0	8.2*	10	-1	39	0	4
COc1ccc(-c2nn(-c3ccccc3)cc2/C=N/Nc2cccc(C(=O)O)c2)cc1	nt	9.1*	18	0	nt	-3	2
CC(=O)NCCCC(=O)NC(CCC(=O)OCc1ccccc1)C(=O)OCc1ccccc1 (stereo not drawn)	0	8.0*	-1	3	2	-3	1
Cc1ccc(NC(=S)NCc2cccs2)c(C)c1	0	10*	-6	0	3	-2	1
C=CCc1cc(Cl)ccc1OCCNCCCOC	0	11*	nt	1	-3	-2	0
COC(=O)c1cc(C(=O)OC)cc(-n2c(C)cc(C(=O)COC(=O)CNS(=O)(=O)c3ccc(C)cc3)c2C)c1	0	8.0*	nt	0	-2	-1	-1
Cc1nc(Cl)c2c(n1)NC(=O)CO2	0	12*	-2	0	0	0	1
O=C1/C(=C/c2cccs2)Cc2ccccc21	0	9.6*	nt	0	5	8.3*	3
CC(=NNc1ccc2ccccc2n1)c1ccccc1O	nt	4	-1	0	nt	nt	nt
COC(=O)C1CN(C2CCCC2)CCS(=O)(=O)N1Cc1ccc(C)cc1 (stereo not drawn)	nt	0	nt	nt	nt	nt	nt
Cc1cc(OCc2cn3cccnc3n2)ccc1Cl	0	8.4*	nt	-1	4	8.5*	5.6*
COC(=O)c1ccc(NN=Nc2ccc(C)cc2)cc1	0	2	nt	-1	9	nt	nt
CC(C)C(Cl)=NOC(=O)Nc1ccc(F)cc1	nt	43*	8	0	nt	-15	2
CN(C)C(=O)C[C@H]1CC[C@H]2[C@H](COc3ccc(NC(=O)C4CC4)cc3C(=O)N2C)O1	nt	0	nt	nt	nt	nt	nt
CSc1nnc2sc3cc(C)ccc3n12	nt	2	17	0	nt	nt	nt
Cc1ccc(C(=O)Nc2nc3ccccc3c(=O)s2)cc1	0	17*	nt	0	7	7	6.3*
Cc1c(/C=N/NC(=O)c2ccc(Br)o2)cnn1C	0	14*	-4	0	14	2	1
CN(C)CCCN1C(=O)c2cc3ccccc3cc2C1=O	0	0	nt	-1	-2	nt	nt
O=C(NC1=NCCS1)c1ccccc1F	0	-1	9	-1	0	nt	nt
O=C(Nc1ccc2c(c1)OCO2)c1cccs1	0	10*	nt	-1	88*	12*	9.6*
Cc1cc(NC(=O)c2nn(C)c(C)c2[N+](=O)[O-])no1	0	1	nt	0	0	nt	nt
Cc1nn2cc(-c3ccc(Cl)cc3)nc2s1	0	8.7*	-23	-1	6	2	10*
COc1ccc(-c2cc3ccc(OC)cc3cn2)cc1	0	7	13	0	44	nt	nt
